Activity calls are given as the source filed them. The calls are words filed in the database; no cut-off is given here.
Tests used:
HCT-116 [1] = experiment: Cytotoxicity against human HCT116 cells after 72 hrs by MTT assay; type: functional, cell-based; conditions: HCT-116, 72 h
Summary of the method: (§1)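 Tumour lines were grown in DMEM with 5% fetal calf serum, 2 mM L-glutamine, penicillin and streptomycin at 37 °C, 5% CO2, and used in log phase. 5×10^3 cells per well were exposed to serial concentrations (each in triplicate; 10 mM DMSO stocks diluted in water) or 0.1% DMSO for 72 h. MTT was added for 2 h, formazan dissolved in DMSO, and A540 read. IC50 was taken at 50% viability versus vehicle.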

K562 = experiment: Cytotoxicity against human K562 cells after 72 hrs by MTT assay; type: functional, cell-based; conditions: K562, 72 h; summary of the method: as §1
SK-OV-3 = experiment: Cytotoxicity against human SKOV3 cells after 72 hrs by MTT assay; type: functional, cell-based; summary of the method: as §1
HCT-116 [2] = experiment: Induction of apoptosis in human HCT116 cells assessed as internucleosomal DNA fragmentation at 1 uM after 24 to 48 hrs by agarose gel by electrophoresis; type: functional, cell-based
Summary of the method: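 HCT116 cells were seeded at 5×10^4 per well overnight and treated with 1 µM for 24–48 h, with drug-free controls. Cells were lysed for 30 min on ice in 350 mM NaCl, 20 mM Tris-HCl pH 7.4, 2 mM MgCl2, 1 mM DTT and 0.5% NP-40. DNA was phenol-chloroform extracted, ethanol/sodium acetate precipitated, and run on a 1% agarose gel.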

HCT-116 [3] = experiment: Induction of apoptosis in human HCT116 cells assessed as increase of hypodiploid nuclei at sub-G1 phase at 1 uM after 24 to 48 hrs […] by flow cytometry; type: functional, cell-based
Summary of the method: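 HCT116 cells were seeded at 5×10^4 per well overnight, then exposed to 1 µM for 24–48 h at 37 °C with drug-free controls. Cells were washed in cold saline and lysed in 0.1% sodium citrate, 0.3% NP-40, 50 µg/ml RNase A and 10 µg/ml propidium iodide. Flow cytometry on FL2 gave the percentage of hypodiploid (sub-G1) nuclei.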

HCT-116 [4] = experiment: Induction of apoptosis in human HCT116 cells assessed as programmed cell death at 1 uM after 24 to 48 hrs using Annexin V-FITC staining by flow cytometry; type: functional, cell-based
Summary of the method: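 HCT116 cells were plated at 5×10^4 per well overnight, given 1 µM for 24–48 h at 37 °C, 5% CO2 (controls without drug), washed with cold saline and harvested. One aliquot was stained with Annexin V-FITC per the manufacturer and analysed by flow cytometry.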

Fem-X = experiment: Cytotoxicity against human Fem-X cells after 72 hrs by MTT assay; type: functional, cell-based; summary of the method: as §1
HCT-116 [5] = experiment: Induction of apoptosis in human HCT116 cells assessed as loss of DNA integrity at 1 uM after 24 to 48 hrs using Annexin V-FITC staining by flow cytometry; type: functional, cell-based
PBL = experiment: Cytotoxicity against human PBL cells after 72 hrs by MTT assay; type: cell-based
Summary of the method: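 Lymphocytes were freshly isolated from peripheral blood of four healthy donors and pooled. 5×10^3 cells per well were treated with increasing concentrations in triplicate (DMSO stocks diluted in water) or 0.1% DMSO vehicle for 72 h. MTT was added for 2 h, then formazan dissolved in DMSO and read at 540 nm. IC50 was the concentration giving 50% viability relative to vehicle.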

MCF7 = experiment: Cytotoxicity against human MCF7 cells after 72 hrs by MTT assay; type: functional, cell-based; summary of the method: as §1
Mel-Kor = experiment: Cytotoxicity against human Mel-Kor cells after 72 hrs by MTT assay; type: functional, cell-based; summary of the method: as §1
Jurkat = experiment: Cytotoxicity against human Jurkat cells after 72 hrs by MTT assay; type: functional, cell-based; summary of the method: as §1
SK-BR-3 = experiment: Cytotoxicity against human SK-BR-3 cells after 72 hrs by MTT assay; type: functional, cell-based; summary of the method: as §1
HCT-116 [6] = experiment: Induction of apoptosis in p53 deficient human HCT116 cells at 1 uM after 24 to 48 hrs using Annexin V-FITC staining by flow cytometry; type: functional, cell-based

## CCCCCCn1cc([C+](c2cn(CCCCCC)c3ccccc23)c2cn(CCCCCC)c3ccccc23)c2ccccc21
HCT-116 [1]
  IC50: 0.3 µM
K562
  IC50: 0.074 µM

## Cn1cc([C+](c2cn(C)c3ccccc23)c2cn(C)c3ccccc23)c2ccccc21
HCT-116 [1]
  IC50: 3.2 µM
K562
  IC50: 3.2 µM

## CCCCCn1cc([C+](c2cn(CCCCC)c3ccccc23)c2cn(CCCCC)c3ccccc23)c2ccccc21
SK-OV-3
  Activity: Active
HCT-116 [2]
  Activity: Active
HCT-116 [3]
  Activity: Active
HCT-116 [4]
  Activity: Active
HCT-116 [1]
  IC50: 0.15 µM
Fem-X
  Activity: Active
HCT-116 [5]
  Activity: Active
PBL
  Activity: Non-toxic
MCF7
  Activity: Active
Mel-Kor
  Activity: Active
Jurkat
  Activity: Active
SK-BR-3
  Activity: Active
K562
  IC50: 0.05 µM
HCT-116 [6]
  Activity: Active

## CCCCCCCCCCn1cc([C+](c2cn(CCCCCCCCCC)c3ccccc23)c2cn(CCCCCCCCCC)c3ccccc23)c2ccccc21
HCT-116 [1]
  IC50: 16.4 µM
K562
  IC50: 12.4 µM

## c1ccc2c([C+](c3c[nH]c4ccccc34)c3c[nH]c4ccccc34)c[nH]c2c1
HCT-116 [1]
  IC50: 2.3 µM
K562
  IC50: 1.6 µM

## c1ccc(Cn2cc([C+](c3cn(Cc4ccccc4)c4ccccc34)c3cn(Cc4ccccc4)c4ccccc34)c3ccccc32)cc1
HCT-116 [1]
  IC50: 15 µM
K562
  IC50: 9.3 µM

## CCCCn1cc([C+](c2cn(CCCC)c3ccccc23)c2cn(CCCC)c3ccccc23)c2ccccc21
HCT-116 [1]
  IC50: 0.3 µM
K562
  IC50: 0.09 µM

## CCn1cc([C+](c2cn(CC)c3ccccc23)c2cn(CC)c3ccccc23)c2ccccc21
HCT-116 [1]
  IC50: 1.3 µM
K562
  IC50: 0.2 µM

## CCCn1cc([C+](c2cn(CCC)c3ccccc23)c2cn(CCC)c3ccccc23)c2ccccc21
HCT-116 [1]
  IC50: 1 µM
K562
  IC50: 0.2 µM

— ChEMBL document CHEMBL1250508, “Synthesis and cytotoxic potency of novel tris(1-alkylindol-3-yl)methylium salts: role of N-alkyl substituents” (Bioorg Med Chem, 2010)
